Measurements from different studies.
Lines come from different studies, so protocols differ.
BCHE: Cholinesterase (BCHE, Homo sapiens, UniProt P06276)
Oprk1: Kappa-type opioid receptor (Oprk1, Mus musculus, UniProt P33534)

Structure (SMILES)	target	assay	measurement	value
CC(C)c1cc2c(c(O)c1O)[C@@]13CCCC(C)(C)[C@@H]1C[C@@H]2OC3=O	BCHE	enzyme activity, inhibitor	IC50	0.00095 µM
COc1cc2c(cc1OC)CN(CCc1ccc(NC(=O)c3cccc4c(=O)c5cccc(OC)c5[nH]c34)cc1)CC2	Muscarinic acetylcholine receptor M5 (CHRM5, Homo sapiens, UniProt P08912)	cell-free assay	Ki	> 10 µM
COc1cc(/C=C/C(=O)O)ccc1OCc1cn(CC(=O)Nc2ccc(Cl)cc2Cl)nn1	BCHE	enzyme activity, inhibitor, Ellman	Ki	1.85 µM
CC(C)c1cc2c(c(O)c1O)[C@@]13CCCC(C)(C)[C@@H]1[C@@H](O)[C@@H]2OC3=O	BCHE	enzyme activity, inhibitor	IC50	0.00141 µM
CC(C)[C@@H](CN1CCc2ccccc2C1)NC(=O)c1cccc(-c2cccc(O)c2)c1	Oprk1	ligand displacement, radioligand	Ki	0.81 µM
C=CCOc1ccc(C(=O)/C=C/c2ccc(OC)cc2)c(OS(=O)(=O)c2ccccc2[N+](=O)[O-])c1I	BCHE	enzyme activity, inhibitor	IC50	14.2 µM
Cc1c(CC(=O)N[C@@H](CN2CCc3ccccc3C2)C(C)C)cccc1[N+](=O)[O-]	Oprk1	ligand displacement, radioligand	Ki	3.38 µM
CCCC(=O)CC(=O)N[C@H]1CCOC1=O	qscR (Pseudomonas aeruginosa, UniProt G3XD77)	reporter gene, agonist	EC50	13 µM
C=CCOc1ccc(C(=O)/C=C/c2ccc(OC)cc2)c(OS(=O)(=O)c2ccc(F)cc2)c1I	BCHE	enzyme activity, inhibitor	IC50	11.3 µM
CSCC[C@H](NC(=O)[C@H](CCCNC(=N)N)NC(=O)[C@H](Cc1ccc(O)cc1)NC(=O)[C@@H]1CCCN1C(=O)CNC(=O)[C@H](CCC(=O)O)NC(=O)[C@H](Cc1c[nH]cn1)NC(=O)[C@H](CCCCN)NC(=O)[C@H](CCCCN)NC(=O)[C@H](CCC(=O)O)NC(=O)[C@H](C)N)C(=O)N[C@@H](CCC(=O)O)C(=O)N[C@@H](Cc1c[nH]cn1)C(=O)N[C@@H](Cc1ccccc1)C(=O)N[C@@H](CCCNC(=N)N)C(=O)N[C@@H](Cc1c[nH]c2ccccc12)C(=O)NCC(=O)N[C@@H](CO)C(=O)N1CCC[C@H]1C(=O)N1CCC[C@H]1C(=O)N[C@@H](CCCCN)C(=O)N[C@@H](CC(=O)O)C(=O)O	Melanocortin receptor 4 (MC4R, Homo sapiens, UniProt P32245)	reporter gene, agonist, luciferase	EC50	0.00146 µM
CC(C)c1cc2c(c(O)c1O)[C@@]13CCCC(C)(C)[C@@H]1[C@H](OC3=O)[C@H]2O	BCHE	enzyme activity, inhibitor	IC50	0.00075 µM
C=CCOc1ccc(C(=O)/C=C/c2cccc(F)c2)c(OS(=O)(=O)c2ccc(OC)cc2)c1I	BCHE	enzyme activity, inhibitor	IC50	14.5 µM
COc1c2c(cc3c1-c1c(cc4c(c1OC)OCO4)C[C@H](C)[C@H](C)C3)OCO2	BCHE	enzyme activity, inhibitor, Ellman	IC50	> 100 µM
CC(C)[C@@H](CN1CCc2ccccc2C1)NC(=O)Cc1c[nH]c2ccccc12	Oprk1	ligand displacement, radioligand	Ki	2.75 µM
C=CCOc1ccc(C(=O)/C=C/c2ccc(OC)cc2)c(OS(=O)(=O)c2ccc(OC)cc2)c1I	BCHE	enzyme activity, inhibitor	IC50	30.1 µM
CC(C)c1cc2c(c(O)c1O)[C@@]1(C(=O)O)CCCC(C)(C)[C@@H]1CC2	BCHE	enzyme activity, inhibitor, absorbance	Ki	0.00049 µM
